Measurements published in ChEMBL document CHEMBL4325907, “Diaryl hydroxylamines as pan or dual inhibitors of indoleamine 2,3-dioxygenase-1, indoleamine 2,3-dioxygenase-2 and tryptophan dioxygenase” (Eur J Med Chem, 2019).
Activity calls are given as the source filed them. The calls are words filed in the database; no cut-off is given here.

Experiments:
[1] = molecular target: T1, Indoleamine 2,3-dioxygenase 1 (Homo sapiens, UniProt P14902); experiment: Inhibition of IDO1 (unknown origin) at 100 uM using L-tryptophan as substrate by spectrophotometric method relative to control
Target sequence in this assay (P14902 whole entry, looked up): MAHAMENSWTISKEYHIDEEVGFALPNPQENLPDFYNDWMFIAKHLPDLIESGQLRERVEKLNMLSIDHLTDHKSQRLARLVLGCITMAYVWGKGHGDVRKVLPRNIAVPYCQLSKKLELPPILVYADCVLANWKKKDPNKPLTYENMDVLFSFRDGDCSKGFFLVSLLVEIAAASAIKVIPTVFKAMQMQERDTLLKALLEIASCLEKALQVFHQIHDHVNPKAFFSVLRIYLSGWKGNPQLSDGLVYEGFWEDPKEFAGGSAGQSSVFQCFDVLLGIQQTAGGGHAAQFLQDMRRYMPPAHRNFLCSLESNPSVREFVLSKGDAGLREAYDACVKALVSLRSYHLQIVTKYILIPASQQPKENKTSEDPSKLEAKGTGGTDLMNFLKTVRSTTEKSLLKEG

[2] = molecular target: T2, Indoleamine 2,3-dioxygenase 2 (Homo sapiens) (UniProt Q6ZQW0); experiment: Inhibition of IDO2 (unknown origin) at 100 uM using L-tryptophan as substrate by spectrophotometric method relative to control
T2 sequence (whole entry): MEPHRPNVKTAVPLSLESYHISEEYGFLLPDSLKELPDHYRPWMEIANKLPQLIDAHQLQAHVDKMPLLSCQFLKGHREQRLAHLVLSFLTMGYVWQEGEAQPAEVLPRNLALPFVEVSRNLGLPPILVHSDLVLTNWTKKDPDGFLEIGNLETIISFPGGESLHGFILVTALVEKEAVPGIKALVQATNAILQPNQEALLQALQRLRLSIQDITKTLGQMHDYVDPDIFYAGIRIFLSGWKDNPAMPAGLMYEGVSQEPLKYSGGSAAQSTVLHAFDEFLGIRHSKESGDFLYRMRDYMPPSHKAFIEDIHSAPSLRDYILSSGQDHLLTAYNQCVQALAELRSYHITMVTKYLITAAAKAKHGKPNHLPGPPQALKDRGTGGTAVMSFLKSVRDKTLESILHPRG

[3] = molecular target: T3, Tryptophan 2,3-dioxygenase (Homo sapiens, UniProt P48775); experiment: Inhibition of TDO (unknown origin) at 100 uM using L-tryptophan as substrate by spectrophotometric method relative to control
Target sequence in this assay (P48775 whole entry, looked up): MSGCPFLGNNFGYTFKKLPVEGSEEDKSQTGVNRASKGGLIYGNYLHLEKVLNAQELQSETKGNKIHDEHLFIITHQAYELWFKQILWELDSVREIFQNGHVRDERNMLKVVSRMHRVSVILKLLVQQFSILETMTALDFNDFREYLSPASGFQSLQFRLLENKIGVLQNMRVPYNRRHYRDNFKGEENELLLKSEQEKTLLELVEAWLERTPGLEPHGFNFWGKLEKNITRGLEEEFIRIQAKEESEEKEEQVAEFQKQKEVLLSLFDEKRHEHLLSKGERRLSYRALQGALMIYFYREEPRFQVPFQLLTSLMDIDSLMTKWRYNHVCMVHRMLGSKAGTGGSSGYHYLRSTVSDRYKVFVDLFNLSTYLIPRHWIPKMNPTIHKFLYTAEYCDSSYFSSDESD

[4] = molecular target: T1, Indoleamine 2,3-dioxygenase 1; experiment: Inhibition of IDO1 (unknown origin) using L-tryptophan as substrate by spectrophotometric method
Target sequence in this assay (P14902 whole entry): as the sequence (P14902 whole entry, looked up) above

[5] = molecular target: T1, Indoleamine 2,3-dioxygenase 1; experiment: Inhibition of IDO1 in human HeLa cells using L-tryptophan as substrate after 20 hrs; assay type: cell-based
Outline: (§1)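 HeLa cells (endogenous human IDO1) were induced with 100 ng/mL IFNγ for 24 h at 100 μM Trp. T-REx cells carried tet-regulated human TDO (2 ng/mL doxycycline, 24 h, 100 μM Trp) or mouse IDO2 (doxycycline plus 8 mM 5-aminolevulinic acid, 20 μM hemin, 4 mM Trp, 48 h). After induction, compound serial dilutions were added in medium with final Trp 100 μM (IDO1/TDO) or 2 mM (IDO2) for 20 h at 37 °C. Read-out was TCA fixation, 65 °C hydrolysis, then p-dimethylaminobenzaldehyde colour.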
Target sequence in this assay (P14902 whole entry): as the sequence (P14902 whole entry, looked up) above

[6] = molecular target: T4, Indoleamine 2,3-dioxygenase 2 (Mus musculus, UniProt Q8R0V5); experiment: Inhibition of mouse IDO2 expressed in human T-REx cells using L-tryptophan as substrate after 20 hrs; assay type: cell-based; outline: as §1
T4 sequence (Q8R0V5 whole entry): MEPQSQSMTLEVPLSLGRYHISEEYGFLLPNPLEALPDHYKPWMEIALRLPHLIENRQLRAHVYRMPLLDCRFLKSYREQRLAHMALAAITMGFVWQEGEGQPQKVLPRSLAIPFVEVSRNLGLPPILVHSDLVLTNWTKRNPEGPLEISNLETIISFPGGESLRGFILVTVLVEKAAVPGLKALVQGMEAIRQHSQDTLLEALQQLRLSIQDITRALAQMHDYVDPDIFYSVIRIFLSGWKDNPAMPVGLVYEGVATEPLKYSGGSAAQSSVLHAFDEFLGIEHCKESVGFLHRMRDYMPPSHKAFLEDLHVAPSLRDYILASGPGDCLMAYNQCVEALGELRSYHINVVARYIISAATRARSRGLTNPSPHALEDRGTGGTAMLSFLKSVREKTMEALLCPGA

[7] = molecular target: T3, Tryptophan 2,3-dioxygenase; experiment: Inhibition of human TDO expressed in human T-REx cells using L-tryptophan as substrate after 20 hrs; assay type: cell-based; outline: as §1
Target sequence in this assay (P48775 whole entry): as the sequence (P48775 whole entry, looked up) above

[8] = Cytotoxicity against human HeLa cells assessed as cell viability up to 100 uM relative to control; assay type: cell-based; conditions: read-out: Activity
[9] = molecular target: T3, Tryptophan 2,3-dioxygenase; experiment: Inhibition of TDO (unknown origin) using L-tryptophan as substrate by spectrophotometric method
Target sequence in this assay (P48775 whole entry): as the sequence (P48775 whole entry, looked up) above

[10] = molecular target: T1, Indoleamine 2,3-dioxygenase 1; experiment: Inhibition of IDO1 (unknown origin) at 200 uM using L-tryptophan as substrate by spectrophotometric method relative to control
Target sequence in this assay (P14902 whole entry, looked up): as the sequence (P14902 whole entry, looked up) above

[11] = molecular target: T2, Indoleamine 2,3-dioxygenase 2 (Homo sapiens); experiment: Inhibition of IDO2 (unknown origin) at 200 uM using L-tryptophan as substrate by spectrophotometric method relative to control
[12] = molecular target: T3, Tryptophan 2,3-dioxygenase; experiment: Inhibition of TDO (unknown origin) at 200 uM using L-tryptophan as substrate by spectrophotometric method relative to control
Target sequence in this assay (P48775 whole entry, looked up): as the sequence (P48775 whole entry, looked up) above

[13] = molecular target: T1, Indoleamine 2,3-dioxygenase 1; experiment: Inhibition of IDO1 in human HeLa cells at IC50 using L-tryptophan as substrate after 24 hrs in presence of 100% human serum by LC-MS/MS analysis; assay type: cell-based
Target sequence in this assay (P14902 whole entry, looked up): as the sequence (P14902 whole entry, looked up) above

[14] = species on record: Homo sapiens; experiment: Selectivity ratio of IC50 for inhibition of IDO2 (unknown origin) to IC50 for inhibition of IDO1 (unknown origin)
[15] = species on record: Homo sapiens; experiment: Selectivity ratio of IC50 for inhibition of TDO (unknown origin) to IC50 for inhibition of IDO1 (unknown origin)
[16] = Selectivity ratio of IC50 for inhibition of mouse IDO2 expressed in human T-REx cells to IC50 for inhibition of IDO1 in human HeLa cells; assay type: cell-based; outline: as §1
[17] = species on record: Homo sapiens; experiment: Selectivity ratio of IC50 for inhibition of human TDO expressed in human T-REx cells to IC50 for inhibition of IDO1 in human HeLa cells; assay type: cell-based; outline: as §1

NOC(c1ccccc1)c1ccc(F)cc1F (configuration not stated)
inhibition [1]: > 95% | inhibition [2]: 46% | inhibition [3]: 90.3% | IC50 [4]: 7 µM | IC50 [5]: 1.21 µM | IC50 [6]: 18.9 µM | IC50 [7]: 6.37 µM | viability [8]: 60%

NS(=O)(=O)NCCNc1nonc1C(=NO)Nc1ccc(F)c(Br)c1 [EPACADOSTAT]
IC50 [6]: 18.9 µM | IC50 [7]: 25.2 µM | viability [8]: ≥ 80%

NOC(c1ccc(Cl)cc1)c1ccc(Cl)cc1
inhibition [1]: > 95% | inhibition [2]: 69.3% | inhibition [3]: > 95% | IC50 [4]: 3 µM | IC50 [9]: 2 µM | IC50 [5]: 1.09 µM | IC50 [6]: 12.5 µM | IC50 [7]: 4.53 µM | viability [8]: ≥ 80%

NOC(c1ccccc1)c1ccc(O)cc1 (configuration not stated)
inhibition [10]: 18.3% | inhibition [11]: 72.3% | inhibition [12]: 48.7% | IC50 [5]: 2.89 µM | IC50 [6]: 12.6 µM | IC50 [7]: 29.8 µM | viability [8]: ≥ 80%

NOC(c1ccccc1)c1ccc(Cl)cc1Cl (configuration not stated)
inhibition [1]: > 95% | inhibition [2]: 73% | inhibition [3]: > 95% | IC50 [4]: 4 µM | IC50 [9]: 6 µM | IC50 [5]: 1.99 µM | IC50 [6]: 7.68 µM | IC50 [7]: 4.82 µM | viability [8]: ≥ 80% | inhibition [13]: inactive

NOC(CCCC(=O)Nc1ccccc1)c1cccc(Cl)c1 (configuration not stated)
inhibition [1]: > 95% | inhibition [2]: 84.3% | inhibition [3]: 75.5% | IC50 [4]: 3 µM | IC50 [5]: 1.43 µM | IC50 [6]: 36.1 µM | IC50 [7]: 123 µM | Ratio IC50 [14]: > 20 | Ratio IC50 [15]: > 20 | viability [8]: ≥ 80%

NOC(c1ccc(F)cc1)c1ccc(F)cc1
inhibition [1]: > 95% | inhibition [2]: 73.6% | inhibition [3]: > 95% | IC50 [4]: 9 µM | IC50 [9]: 9 µM | IC50 [5]: 1.68 µM | IC50 [6]: 12.1 µM | IC50 [7]: 5.15 µM | viability [8]: ≥ 80%

O=C1CC(c2c[nH]c3ccc(F)cc23)C(=O)N1 (configuration not stated) [PF-06840003]
IC50 [6]: 327 µM | IC50 [7]: 378 µM | viability [8]: ≥ 80%

NOC(c1ccccc1)c1cc(Cl)cc(Cl)c1 (configuration not stated)
inhibition [1]: > 95% | inhibition [2]: 69.8% | inhibition [3]: 83.4% | IC50 [4]: 2 µM | IC50 [5]: 0.87 µM | IC50 [6]: 8.66 µM | IC50 [7]: 5.7 µM | viability [8]: ≥ 80% | inhibition [13]: Active

NOC(CCc1cccc(Cl)c1)c1ccccc1 (configuration not stated)
inhibition [1]: > 95% | inhibition [2]: 78.1% | inhibition [3]: 93.1% | IC50 [4]: 7 µM | IC50 [5]: 6.74 µM | IC50 [6]: 20.5 µM | IC50 [7]: 58.7 µM | viability [8]: ≥ 80%

NOC(c1ccccc1)c1cc(F)cc(F)c1 (configuration not stated)
inhibition [1]: > 95% | inhibition [2]: 83% | inhibition [3]: 92.6% | IC50 [4]: 4 µM | IC50 [5]: 0.357 µM | IC50 [6]: 8.75 µM | IC50 [7]: 3.48 µM | viability [8]: ≥ 80%

NOC(c1ccccc1)c1ccccc1Br (configuration not stated)
inhibition [1]: > 95% | inhibition [2]: 81% | inhibition [3]: 90.4% | IC50 [4]: 17 µM | IC50 [5]: 1.46 µM | IC50 [6]: 12.3 µM | IC50 [7]: 22.5 µM | Ratio IC50 [16]: 5 to 10 | Ratio IC50 [17]: 5 to 10 | viability [8]: ≥ 80%

NOC(c1ccccc1)c1cccc(C(F)(F)F)c1F (configuration not stated)
inhibition [1]: > 95% | inhibition [2]: 81.1% | inhibition [3]: 93.2% | IC50 [4]: 6 µM | IC50 [5]: 0.933 µM | IC50 [6]: 16.8 µM | IC50 [7]: 5.62 µM | viability [8]: ≥ 80%
